Data on 48 compounds can be found in ChEMBL document CHEMBL5625188, “Exploring diverse reactive warheads for the design of SARS-CoV-2 main protease inhibitors” (Eur J Med Chem, 2023).

The target of data set [1] is T1, Replicase polyprotein 1ab (Severe acute respiratory syndrome coronavirus 2, UniProt P0DTD1). In words: Inhibition of MPro of SARS CoV-2 BetaCoV/Wuhan/WIV04/2019 preincubated for 30 mins followed by substrate addition measured for 1 hr by FRET assay.
A short description of data set [2]: Cytotoxicity against African green monkey Vero cells incubated for 5 days by neutral red uptake assay. The following applies: chlorocebus sabaeus, time 5 day; for CC50: vero, 120 h; for CC50 at 120 h: Vero cells. In kind it is toxicity, cell-based. An outline of the steps: (§1)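 Vero E6 cells were kept in DMEM with 5% heat-inactivated FBS at 37 °C, 5% CO2, and seeded at 80,000 cells/mL. Neutral red uptake used 40 μg/mL dye for 2–4 h, read at 540 nm. CC50 came from a variable-slope dose-response fit.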

Data set [3] in a line: Cytotoxicity against human Calu-3 cells infected with SARS CoV-2 USA-WA1/2020 clinical isolate assessed as reduction in cell viability incubated for 48 hrs by imaging analysis. In kind it is toxicity, cell-based.
Data set [4] in a line: Cytotoxicity against African green monkey Vero cells. In kind it is toxicity, cell-based. The following applies: chlorocebus sabaeus. An outline of the steps: as §1
The target in data set [5] is T1, Replicase polyprotein 1ab. In words: Inhibition of SARS-CoV-2 MPro. An outline of the steps: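 FRET substrate was added to 10 μM final. Fluorescence (ex 360, em 460 nm) was followed 1 h at 30 °C. Initial velocities came from linear regression of the first 15 min, giving % inhibition and IC50.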
Data set [6] has as its target T1, Replicase polyprotein 1ab. In words: Inhibition of MPro of SARS CoV-2 BetaCoV/Wuhan/WIV04/2019 incubated for 2 hrs in presence of substrate by FRET assay.
The test system of another data set is SARS-CoV-2. The data set can be described thus: Antiviral activity against SARS CoV-2 USA-WA1/2020 clinical isolate infected in human Calu-3 cells assessed as reduction in viral infection incubated for 48 hrs by imaging analysis. The note with it: Severe acute respiratory syndrome coronavirus 2, USA-WA1/2020, Calu-3, 48 h. In kind it is functional, organism-based.

Regarding `C=CS(=O)(=O)N(c1ccc(-c2ccccc2)cc1)[C@@H](C(=O)N[C@@H](C)c1ccccc1)c1cccnc1`, the IC50 in data set [1] turned out to be 0.31 µM. The CC50 in data set [2] was found to be 18.4 µM.

Take `COc1ccc(/C=C(\C#N)C(=O)N(c2ccc(-c3ccccc3)cc2)[C@@H](C(=O)N[C@@H](C)c2ccccc2)c2cccnc2)cc1`: the CC50 in data set [2] is over 100 µM. Besides, in data set [3], the CC50 at 48 h was over 100 µM.

Compound `C#CC(=O)N(c1ccc(-c2ccccc2)cc1)[C@@H](C(=O)N[C@@H](C)c1ccccc1)c1cccnc1` returned a CC50 at 120 h in data set [2] of 2.06 µM.

As to `C#CCN(c1ccc(-c2ccccc2)cc1)C(C(=O)N[C@@H](C)c1ccccc1)c1cccnc1` (stereo partly drawn), in data set [1], the IC50 was over 20 µM.

In data set [1], `CCC#CC(=O)N(c1ccc(-c2ccccc2)cc1)C(C(=O)N[C@@H](C)c1ccccc1)c1cccnc1` (stereo partly drawn) yielded an IC50 of 1.65 µM. The compound further displayed a CC50 at 120 h in data set [2] of 38.6 µM.

In data set [1], `C=C(NC(C)=O)C(=O)N(c1ccc(-c2ccccc2)cc1)C(C(=O)N[C@@H](C)c1ccccc1)c1cccnc1` (stereo partly drawn) showed an IC50 of over 20 µM.

As for `C[C@H](NC(=O)C(c1cccnc1)N(C(=O)C1(C#N)CCN(C(=O)OC(C)(C)C)CC1)c1ccc(-c2ccccc2)cc1)c1ccccc1` (stereo partly drawn), the IC50 in data set [1] was over 20 µM.

In turn, `C[C@H](NC(=O)C(c1cccnc1)N(C(=O)/C=C/Br)c1ccc(-c2ccccc2)cc1)c1ccccc1` (stereo partly drawn) came in with an IC50 in data set [1] of over 20 µM.

`C=C(C(=O)N(c1ccc(-c2ccccc2)cc1)C(C(=O)N[C@@H](C)c1ccccc1)c1cccnc1)c1ccccc1` (stereo partly drawn) yielded an IC50 in data set [1] of over 20 µM.

`C[C@H](NC(=O)[C@H](c1cccnc1)N(C(=O)C#CCCl)c1ccc(-c2ccccc2)cc1)c1ccccc1` returned a CC50 in data set [2] of 2.2 µM.

`C[C@H](NC(=O)[C@H](c1cccnc1)N(C(=O)C#CCC#N)c1ccc(-c2ccccc2)cc1)c1ccccc1`: the IC50 in data set [1] is over 20 µM.

`C[C@H](NC(=O)C(c1cccnc1)N(C(=O)/C(C#N)=C/C1CC1)c1ccc(-c2ccccc2)cc1)c1ccccc1` (stereo partly drawn) registered an IC50 in data set [1] of over 20 µM.

Compound `C[C@H](NC(=O)C(c1cccnc1)N(C(=O)C(C#N)=C1CCCCC1)c1ccc(-c2ccccc2)cc1)c1ccccc1` (stereo partly drawn) returned an IC50 in data set [1] of over 20 µM.

For `C/C=C(\C)C(=O)N(c1ccc(-c2ccccc2)cc1)C(C(=O)N[C@@H](C)c1ccccc1)c1cccnc1` (stereo partly drawn), the IC50 in data set [1] was over 20 µM.

With `C#CCC(=O)N(c1ccc(-c2ccccc2)cc1)C(C(=O)N[C@@H](C)c1ccccc1)c1cccnc1` (stereo partly drawn), the IC50 in data set [1] worked out at 4.63 µM.

Take `COC(=O)/C=C/C(=O)N(c1ccc(-c2ccccc2)cc1)C(C(=O)N[C@@H](C)c1ccccc1)c1cccnc1` (stereo partly drawn): in data set [1], the IC50 came out at 3.97 µM. In data set [2], the CC50 at 120 h amounted to 8.9 µM.

Turning to `C=C(Br)C(=O)N(c1ccc(-c2ccccc2)cc1)C(C(=O)N[C@@H](C)c1ccccc1)c1cccnc1` (stereo partly drawn), half-maximal inhibition in data set [1] (IC50) required 4.26 µM. For the same compound, the CC50 at 120 h in data set [2] was under 3.9 µM.

In turn, `C=C(C)C(=O)N(c1ccc(-c2ccccc2)cc1)C(C(=O)N[C@@H](C)c1ccccc1)c1cccnc1` (stereo partly drawn) came in with an IC50 in data set [1] of over 20 µM.

Consider `C=C(Cl)C(=O)N(c1ccc(-c2ccccc2)cc1)C(C(=O)N[C@@H](C)c1ccccc1)c1cccnc1` (stereo partly drawn), for which the CC50 in data set [4] is under 10 µM.

In the case of `C[C@H](NC(=O)C(c1cccnc1)N(C(=O)C#CC(C)(C)O)c1ccc(-c2ccccc2)cc1)c1ccccc1` (stereo partly drawn), the IC50 in data set [1] worked out at 1.28 µM. The CC50 at 120 h in data set [2] is 19.1 µM.

`C[C@H](NC(=O)C(c1cccnc1)N(C(=O)C1=CC(=O)CC1)c1ccc(-c2ccccc2)cc1)c1ccccc1` (stereo partly drawn) showed an IC50 in data set [1] of over 20 µM.

In data set [1], `C[C@H](NC(=O)C(c1cccnc1)N(C(=O)C#CC1CC1)c1ccc(-c2ccccc2)cc1)c1ccccc1` (stereo partly drawn) came in with a concentration for half-maximal inhibition (IC50) of 0.85 µM. For the same compound, in data set [2], the CC50 was determined as 102 µM.

Compound `CC(C)C#CC(=O)N(c1ccc(-c2ccccc2)cc1)C(C(=O)N[C@@H](C)c1ccccc1)c1cccnc1` (stereo partly drawn) gave an IC50 in data set [1] of 4.19 µM.

Turning to `CCC(=O)C(=O)N(c1ccc(-c2ccccc2)cc1)C(C(=O)N[C@@H](C)c1ccccc1)c1cccnc1` (stereo partly drawn), in data set [1], the IC50 was 3.81 µM.

In data set [1], `CC(C)=CC(=O)N(c1ccc(-c2ccccc2)cc1)C(C(=O)N[C@@H](C)c1ccccc1)c1cccnc1` (stereo partly drawn) had an IC50 of over 20 µM.

The compound `C=CC(=O)N(c1ccc(-c2ccccc2)cc1)C(C(=O)N[C@@H](C)c1ccccc1)c1cccnc1` (stereo partly drawn) registered an IC50 in data set [5] of over 20 µM.

In data set [1], `C[C@H](NC(=O)[C@@H](c1cccnc1)N(C(=O)C#CCC#N)c1ccc(-c2ccccc2)cc1)c1ccccc1` had an IC50 of 0.5 µM. Also, the CC50 at 120 h in data set [2] is over 100 µM. In addition, the inhibition constant (Ki) in data set [6] amounted to 0.345 µM. The EC50 in the data set with SARS-CoV-2 came to 2.92 µM. Moreover, the CC50 at 48 h in data set [3] was over 100 µM.

`CC#CC(=O)N(c1ccc(-c2ccccc2)cc1)C(C(=O)N[C@@H](C)c1ccccc1)c1cccnc1` (stereo partly drawn): in data set [2], the midpoint of cytotoxicity, the CC50 at 120 h, lay at 18 µM.

In data set [1], `C[C@H](NC(=O)C(c1cccnc1)N(C(=O)/C=C/c1ccco1)c1ccc(-c2ccccc2)cc1)c1ccccc1` (stereo partly drawn) yielded an IC50 of 15.4 µM.

In the case of `C[C@H](NC(=O)C(c1cccnc1)N(C(=O)/C=C\I)c1ccc(-c2ccccc2)cc1)c1ccccc1` (stereo partly drawn), the IC50 in data set [1] was over 20 µM.

For the compound `C#CC(=O)N(c1ccc(-c2ccccc2)cc1)[C@H](C(=O)N[C@@H](C)c1ccccc1)c1cccnc1`, the CC50 at 120 h in data set [2] is 2.8 µM.

Regarding `C=CS(=O)(=O)N(c1ccc(-c2ccccc2)cc1)[C@H](C(=O)N[C@@H](C)c1ccccc1)c1cccnc1`, the IC50 in data set [1] is 6.49 µM.

Take `CC(=O)/C=C/C(=O)N(c1ccc(-c2ccccc2)cc1)C(C(=O)N[C@@H](C)c1ccccc1)c1cccnc1` (stereo partly drawn): the IC50 in data set [1] came to 17 µM.

In data set [1], `C=C(F)C(=O)N(c1ccc(-c2ccccc2)cc1)C(C(=O)N[C@@H](C)c1ccccc1)c1cccnc1` (stereo partly drawn) displayed an IC50 of over 20 µM.

Regarding `C[C@H](NC(=O)C(c1cccnc1)N(C(=O)C#CC(C)(C)F)c1ccc(-c2ccccc2)cc1)c1ccccc1` (stereo partly drawn), the IC50 in data set [1] was over 20 µM.

Regarding `C[C@H](NC(=O)C(c1cccnc1)N(C(=O)/C=C/C(=O)O)c1ccc(-c2ccccc2)cc1)c1ccccc1` (stereo partly drawn), inhibition in data set [1] was half-maximal at 12.4 µM (IC50). Also, the CC50 at 120 h in data set [2] is over 250 µM.

In data set [1], `C[C@H](NC(=O)C(c1cccnc1)N(C(=O)C1(C#N)CC1)c1ccc(-c2ccccc2)cc1)c1ccccc1` (stereo partly drawn) displayed an IC50 of over 20 µM.

Take `C[C@H](NC(=O)C(c1cccnc1)N(C(=O)C(=O)N1CCN(C)CC1)c1ccc(-c2ccccc2)cc1)c1ccccc1` (stereo partly drawn): the IC50 in data set [1] is over 20 µM.

The compound `C=C(C(=O)N(c1ccc(-c2ccccc2)cc1)C(C(=O)N[C@@H](C)c1ccccc1)c1cccnc1)C(F)(F)F` (stereo partly drawn) yielded an IC50 in data set [1] of 4.36 µM. The same compound yielded a CC50 at 120 h in data set [2] of under 3.9 µM.

As for `C[C@H](NC(=O)C(c1cccnc1)N(C(=O)C1=CCCCC1)c1ccc(-c2ccccc2)cc1)c1ccccc1` (stereo partly drawn), the IC50 in data set [1] is over 20 µM.

The compound `C[C@H](NC(=O)[C@@H](c1cccnc1)N(C(=O)C#CCCl)c1ccc(-c2ccccc2)cc1)c1ccccc1` came in with a 50% cytotoxic concentration (CC50) in data set [2] of 2 µM.

In data set [1], `C#CCCC(=O)N(c1ccc(-c2ccccc2)cc1)C(C(=O)N[C@@H](C)c1ccccc1)c1cccnc1` (stereo partly drawn) returned an IC50 of over 20 µM.

Regarding `C[C@H](NC(=O)C(c1cccnc1)N(C(=O)C(F)(F)S(=O)(=O)F)c1ccc(-c2ccccc2)cc1)c1ccccc1` (stereo partly drawn), in data set [1], the IC50 was over 20 µM.

Take `CC(C)/C=C(\C#N)C(=O)N(c1ccc(-c2ccccc2)cc1)C(C(=O)N[C@@H](C)c1ccccc1)c1cccnc1` (stereo partly drawn): in data set [1], the IC50 is over 20 µM.

In the case of `C[C@H](NC(=O)C(c1cccnc1)N(C(=O)C1(C#N)CCOCC1)c1ccc(-c2ccccc2)cc1)c1ccccc1` (stereo partly drawn), the IC50 in data set [1] is over 20 µM.

As to `CO/C=C/C(=O)N(c1ccc(-c2ccccc2)cc1)C(C(=O)N[C@@H](C)c1ccccc1)c1cccnc1` (stereo partly drawn), the IC50 in data set [1] was over 20 µM.

Turning to `C[C@H](NC(=O)C(c1cccnc1)N(C(=O)/C=C/Cl)c1ccc(-c2ccccc2)cc1)c1ccccc1` (stereo partly drawn), the IC50 in data set [1] was over 20 µM.

In turn, `CCC(CC)COC(=O)[C@H](C)N[P@](=O)(OC[C@H]1O[C@@](C#N)(c2ccc3c(N)ncnn23)[C@H](O)[C@@H]1O)Oc1ccccc1` [REMDESIVIR] gave a CC50 at 120 h in data set [2] of over 10 µM. In addition, the EC50 with SARS-CoV-2 was determined as 0.17 µM. Also, the CC50 at 48 h in data set [3] was over 10 µM.

Broadly, the IC50 is the concentration at which inhibition is half-maximal. As usually defined, the CC50 is the concentration giving 50% cytotoxicity. For orientation: Ki means the equilibrium dissociation constant of an inhibitor or competing ligand from its target. As usually defined, the EC50 is the concentration that produces a half-maximal response.
